Results reported in ChEMBL document CHEMBL2163193, “Meroterpenoid and diphenyl ether derivatives from Penicillium sp. MA-37, a fungus isolated from marine mangrove rhizospheric soil” (J Nat Prod, 2012).
In brackets after ≈: the same amount, converted by molar mass.

Legend:
Escherichia coli = experiment: Antimicrobial activity against Escherichia coli by broth microdilution method; format: functional
In short: (§1)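 Broth microdilution run per a cited literature method, with chloromycetin as the positive control. The read-out is the MIC in μg/mL.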

Micrococcus luteus = experiment: Antimicrobial activity against Micrococcus luteus by broth microdilution method; format: functional; in short: as §1
[1] = Toxicity against brine shrimp; format: organism-based; conditions: artemia, in vivo; read-out: LD50 (the source's name)
In short: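 Brine shrimp lethality follows a literature procedure, with DMSO as the negative control and colchicine as the positive control. Lethality is expressed as LD50 in μM.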

| MIC (Escherichia coli) | MIC (Micrococcus luteus) | Compound | LC50 [1] |
| --- | --- | --- | --- |
| – | – | COc1c([C@@H](O)CC(C)C)ccc2c1C(=O)OCc1cc(C)cc(O)c1O2 [PENICILLIDE] | 158 µM |
| – | – | COc1c(/C=C/C(C)(C)OC)ccc2c1C(=O)OCc1cc(C)cc(O)c1O2 | 72.6 µM |
| – | – | C=C(C)/C=C/c1ccc2c(c1OC)C(=O)OCc1cc(C)cc(O)c1O2 | 136 µM |
| 32 mg/L (≈ 79.1 µM) | 256 mg/L (≈ 633 µM) | COc1c(C(CC(C)C)OC)ccc(Oc2c(O)cc(C)cc2CO)c1C(=O)O (stereo unspecified) | – |
| – | – | COc1cc2c(c(OC)c1OC)-c1ccc(OC)c(=O)cc1[C@@H](NC(C)=O)CC2 [COLCHICINE] | 71.1 µM |
| 16 mg/L (≈ 40 µM) | 64 mg/L (≈ 160 µM) | CC(=O)OCc1cc(C)cc(O)c1Oc1ccc(CC=C(C)C)c(O)c1C(=O)O | – |
| – | – | COC(=O)[C@]12C(=O)[C@H](C)O[C@@H]3OC(=O)[C@](C)(C[C@H]4[C@]5(CO5)C5=CC(=O)OC(C)(C)C5=CC[C@@]41C)[C@@H]32 [BERKELEYACETAL B] | 160 µM |

| Compound | MIC (Escherichia coli) | MIC (Micrococcus luteus) | LC50 [1] |
| --- | --- | --- | --- |
| O=C(N[C@H](CO)[C@H](O)c1ccc([N+](=O)[O-])cc1)C(Cl)Cl [CHLORAMPHENICOL] | 4 mg/L (≈ 12.4 µM) | 4 mg/L (≈ 12.4 µM) | – |
